For assay [1], the target named is T1, Cannabinoid receptor 2 (Homo sapiens, UniProt P34972). Kind of assay: Agonist activity at human recombinant CB2 receptor expressed in HEK cells assessed as calcium mobilization by FLIPR. It counts as functional, cell-based, HEK293. An outline of the steps:
(§1)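 HEK cells stably coexpressing human CB2 and chimeric Gαq/o5 protein, seeded 75,000/well one day before; no-wash calcium dye.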
A general note: Calcium assays in cells follow changes in intracellular calcium, usually with a dye or a luminescent sensor.

Assay [2] has as its target T1, Cannabinoid receptor 2. Kind of assay: Displacement of [3H]CP-55940 from human recombinant CB2 receptor expressed in HEK cells. The following applies: read-out: Ki. The assay is classed as cell-based, HEK293.
For assay [3], the species on record is Rattus norvegicus. Kind of assay: Antiinflammatory activity against rat CFA-induced chronic inflammatory thermal hyperalgesia model assessed as effect on paw withdrawal latency. It counts as functional, organism-based. In outline:
(§2)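 Rats given 150 µL of 50% CFA in PBS into right hind plantar paw; thermal hyperalgesia tested 48 h later. Compound in 5% DMSO/95% PEG; PWL read 30 min post dose in ipsilateral and contralateral paws, 3 trials ~5 min apart, mean of two shortest latencies. n = 6 per dose; compared against vehicle. Antagonist pretreatment group included.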

Assay [4] addresses T1, Cannabinoid receptor 2. Kind of assay: Agonist activity at human recombinant CB2 receptor expressed in HEK cells assessed as calcium mobilization by FLIPR relative to CP-55940. The following applies: HEK293. The assay is classed as functional, cell-based. An outline of the steps:
as §1

Assay [5] is filed under the species Rattus norvegicus. Kind of assay: Antiinflammatory activity against CB2 receptor antagonist SR-144528-pretreated rat CFA-induced chronic inflammatory thermal hyperalgesia model assessed as effect on paw withdrawal latency. It counts as functional, organism-based. An outline of the steps: as §2
The target in another assay is Cannabinoid receptor 1 (Homo sapiens, UniProt P21554). Kind of assay: Displacement of [3H]CP-55940 from human recombinant CB1 receptor expressed in HEK cells. The assay is classed as cell-based, HEK293.
The species entered for a further assay is Homo sapiens. Kind of assay: Selectivity for human recombinant CB2 receptor over human recombinant CB1 receptor. In outline:
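Ki ratio from [3H]CP-55940 (0.5 nM) competition binding: human CB1 membranes from stably expressing […] cells versus human CB2 membranes from stably expressing HEK cells. Tris-HCl pH 7.4 buffer with EDTA, MgCl2, BSA; 90 min at 30 °C; filtration counting; nonspecific with 10 µM unlabeled ligand; ≥3 experiments in duplicate.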

For assay [6], the species on record is Rattus norvegicus. Kind of assay: Antiinflammatory activity against CB1 receptor antagonist SR-141716A-pretreated rat CFA-induced chronic inflammatory thermal hyperalgesia model assessed as effect on paw withdrawal latency. It counts as functional, organism-based. In outline:
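Rats received 150 µL of 50% CFA in PBS into the right hind plantar paw. Thermal hyperalgesia was tested 48 h later after antagonist pretreatment, dosing in 5% DMSO/95% PEG vehicle, n = 6 per dose. Paw withdrawal latency was measured 30 min post-dose in the ipsilateral and contralateral paws, with 3 trials about 5 min apart. The value is the mean of the two shortest latencies, compared with vehicle.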

Molecules are shown by their SMILES. Activity calls are given as the source filed them. No cut-off for these calls is given here.

Chain of Cannabinoid receptor 1 (P21554 whole entry): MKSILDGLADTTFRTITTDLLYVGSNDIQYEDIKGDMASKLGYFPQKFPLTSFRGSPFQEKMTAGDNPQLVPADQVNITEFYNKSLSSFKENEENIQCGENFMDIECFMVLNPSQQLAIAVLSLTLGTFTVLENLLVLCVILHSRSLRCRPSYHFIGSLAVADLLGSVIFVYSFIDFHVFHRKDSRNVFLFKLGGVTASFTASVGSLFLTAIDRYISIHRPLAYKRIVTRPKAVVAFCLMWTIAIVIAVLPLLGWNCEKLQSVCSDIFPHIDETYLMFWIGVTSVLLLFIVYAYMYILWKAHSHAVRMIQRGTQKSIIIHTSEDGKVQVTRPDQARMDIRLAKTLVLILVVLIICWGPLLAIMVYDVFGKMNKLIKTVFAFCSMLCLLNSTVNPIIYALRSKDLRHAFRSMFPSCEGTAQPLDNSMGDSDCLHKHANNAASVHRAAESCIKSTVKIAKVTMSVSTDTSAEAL
T1 sequence (P34972 whole entry): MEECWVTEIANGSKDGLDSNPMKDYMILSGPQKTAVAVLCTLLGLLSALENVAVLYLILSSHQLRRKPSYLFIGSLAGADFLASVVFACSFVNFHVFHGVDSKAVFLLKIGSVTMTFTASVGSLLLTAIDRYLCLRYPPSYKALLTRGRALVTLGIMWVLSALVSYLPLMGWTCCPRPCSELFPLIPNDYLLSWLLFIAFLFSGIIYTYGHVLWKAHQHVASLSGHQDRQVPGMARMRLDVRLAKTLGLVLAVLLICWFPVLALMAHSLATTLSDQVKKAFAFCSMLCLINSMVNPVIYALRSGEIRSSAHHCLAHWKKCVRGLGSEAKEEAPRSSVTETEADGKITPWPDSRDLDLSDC

What is called EC50 is the midpoint of the concentration-response curve. By Ki is commonly meant a dissociation constant, usually derived from enzyme kinetics or from competition with a known ligand. As to `CC1(C)C(C(=O)c2cn(CCN3CCOCC3)c3ccccc23)C1(C)C`, the EC50 on Cannabinoid receptor 2 [1] came to 14 nM. In addition, the Ki on Cannabinoid receptor 2 [2] was determined as 4.4 nM. Besides, in the assay listed under Rattus norvegicus [3], the result was Active. Besides, the Activity on Cannabinoid receptor 2 [4] was determined as 71%.
In the case of `Cc1ccc(Cn2nc(C(=O)NC3C(C)(C)C4CC[C@@]3(C)C4)cc2-c2ccc(Cl)c(C)c2)cc1` (stereo partly specified), the result in the assay filed under Rattus norvegicus [5] was inactive.
With `COc1cccc2c1c(C(=O)C1C(C)(C)C1(C)C)cn2CC1CCOCC1`, the inhibition constant (Ki) on Cannabinoid receptor 1 (read-out: Ki) amounted to 1090 nM; on Cannabinoid receptor 2 [2], 3.3 nM. The half-maximal effective concentration (EC50) at Cannabinoid receptor 2 [1] came out at 81 nM. Also, the Ratio Ki in the assay filed under Homo sapiens amounted to 330. For the same molecule, the Activity at Cannabinoid receptor 2 [4] is 37%.
For the molecule `CC1(C)C(C(=O)c2cn(CCN3CCOCC3)c3cc(O)ccc23)C1(C)C`, the Ki at Cannabinoid receptor 1 (read-out: Ki) was greater than 10000 nM; at Cannabinoid receptor 2 [2], 109 nM. Besides, the EC50 at Cannabinoid receptor 2 [1] amounted to 186 nM. Further, the Ratio Ki in the assay filed under Homo sapiens is greater than 92. In addition, the Activity at Cannabinoid receptor 2 [4] came to 62%.
As for `CC1(C)C(C(=O)c2cn(CCN3CCOCC3)c3cccc(N)c23)C1(C)C`, the inhibitory constant (Ki) was greater than 3500 nM at Cannabinoid receptor 1 (read-out: Ki), greater than 3470 nM at Cannabinoid receptor 1 (read-out: Log Ki (converted)) and 32 nM on Cannabinoid receptor 2 [2]. In addition, on Cannabinoid receptor 2 [1], the EC50 was 50 nM. Also, the Ratio Ki in the assay listed under Homo sapiens is greater than 109. At Cannabinoid receptor 2 [4], the Activity was 41%.
For the molecule `CC1(C)C(C(=O)c2cn(CC3CCOCC3)c3cccc(OCc4ccccc4)c23)C1(C)C`, the Ki on Cannabinoid receptor 1 (read-out: Ki) is greater than 10000 nM; at Cannabinoid receptor 2 [2], 9.3 nM. Also, on Cannabinoid receptor 2 [1], the half-maximal effective concentration (EC50) was determined as 383 nM. Also, the Ratio Ki in the assay listed under Homo sapiens was greater than 1080. In addition, the Activity on Cannabinoid receptor 2 [4] is 45%.
Regarding `CC1(C)C(C(=O)c2cn(CC3CCOCC3)c3ccc(Br)cc23)C1(C)C`, the Ki worked out at 1930 nM at Cannabinoid receptor 1 (read-out: Ki) and 6.6 nM at Cannabinoid receptor 2 [2]. The EC50 at Cannabinoid receptor 2 [1] came out at 280 nM. Besides, the Ratio Ki in the assay filed under Homo sapiens came out at 292. For the same molecule, the Activity at Cannabinoid receptor 2 [4] was determined as 54%.
As to `CC1(C)C(C(=O)c2cn(CC3CCOCC3)c3cccc(O)c23)C1(C)C`, the EC50 on Cannabinoid receptor 2 [1] is 64 nM. The inhibition constant Ki on Cannabinoid receptor 2 [2] was 3.9 nM. For the same molecule, the Activity entry in the assay filed under Rattus norvegicus [3] was “Dose-dependent effect”; at Cannabinoid receptor 2 [4] it was 94%.
Take `Cc1c(C(=O)NN2CCCCC2)nn(-c2ccc(Cl)cc2Cl)c1-c1ccc(Cl)cc1`: the outcome in the assay filed under Rattus norvegicus [6] was Active.
For `CC1(C)C(C(=O)c2cn(CC3CCOCC3)c3cc(-c4ccccc4)ccc23)C1(C)C`, the Ki on Cannabinoid receptor 1 (read-out: Ki) turned out to be 228 nM; at Cannabinoid receptor 2 [2], 0.41 nM. For the same molecule, at Cannabinoid receptor 2 [1], the EC50 was greater than 10000 nM. For the same molecule, in the assay filed under Homo sapiens, the Ratio Ki worked out at 556. The outcome in the assay listed under Rattus norvegicus [3] was inactive.

For the origin of these results see ChEMBL document CHEMBL1144013, “Indol-3-yl-tetramethylcyclopropyl ketones: effects of indole ring substitution on CB2 cannabinoid receptor activity” (J Med Chem, 2008).
